Measurements reported in ChEMBL document CHEMBL1135907, “Novel 5-substituted 2,4-thiazolidinedione and 2,4-oxazolidinedione derivatives as insulin sensitizers with antidiabetic activities” (J Med Chem, 2002).

Key:
[1] = Plasma lipid-lowering activity at a dosage of 0.005% in the diet in KKA(y) mice.; format: functional, Mus musculus
How it was run: (§1)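 KKAy mice (9–13 weeks old), five per group, on powdered CE-2 diet containing compound at 0.001, 0.005 or 0.01% for 4 d. Plasma triglyceride from orbital-vein blood measured enzymatically and reported as maximum percent reduction from control; Dunnett's test; less than 10% reduction flagged.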

[2] = Plasma glucose-lowering activity at a dosage of 0.005% in the diet in KKA(y) mice.; format: functional, Mus musculus
How it was run: (§2)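 KKAy mice (9–13 weeks old), five per group, grouped by blood glucose after 3 d on powdered CE-2 chow. Dietary admixture at 0.001, 0.005 or 0.01% for 4 d, food and water ad libitum. Orbital-vein plasma glucose measured enzymatically and expressed as maximum percent reduction versus control; Dunnett's test.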

[3] = Plasma lipid-lowering activity at a dosage of 0.001% in the diet in KKAy mice; format: functional, Mus musculus; how it was run: as §1
[4] = Plasma glucose-lowering activity at a dosage of 0.001% in the diet in KKAy mice; format: functional, Mus musculus; how it was run: as §2
[5] = species: Mus musculus; assay: Effective dose for 25% reduction in plasma glucose-lowering activity of KKAy mice; format: functional
How it was run: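 KKAy mice (9–13 weeks old), five per group, allocated by blood glucose after 3 d on powdered CE-2 chow. Compounds given as dietary admix at three levels chosen from first screening, 4 d ad libitum. Orbital-vein plasma glucose assayed enzymatically. Dose in mg/kg/d computed from food intake and body weight; ED25 derived by linear regression.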

[6] = target: T1, RXR alpha/PPAR gamma (Homo sapiens, UniProt P19793+P37231); assay: Transcriptional activation in COS cells expressing PPAR gamma and RXR alpha
T1 sequence (P37231 whole entry): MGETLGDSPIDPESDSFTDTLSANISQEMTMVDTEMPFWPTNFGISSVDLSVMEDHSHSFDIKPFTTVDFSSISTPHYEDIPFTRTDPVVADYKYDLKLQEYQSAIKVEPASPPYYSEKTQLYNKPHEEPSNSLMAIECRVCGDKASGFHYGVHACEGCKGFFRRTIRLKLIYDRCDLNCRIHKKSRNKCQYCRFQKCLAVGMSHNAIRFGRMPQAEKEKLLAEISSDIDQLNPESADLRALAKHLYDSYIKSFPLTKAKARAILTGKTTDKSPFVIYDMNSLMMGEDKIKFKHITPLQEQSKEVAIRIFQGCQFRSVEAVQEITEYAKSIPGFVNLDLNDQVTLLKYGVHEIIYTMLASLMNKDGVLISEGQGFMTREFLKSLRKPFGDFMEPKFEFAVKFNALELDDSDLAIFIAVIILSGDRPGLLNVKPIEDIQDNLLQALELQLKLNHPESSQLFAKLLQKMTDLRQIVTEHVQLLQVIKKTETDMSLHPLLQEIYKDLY
T1 sequence (P19793 whole entry): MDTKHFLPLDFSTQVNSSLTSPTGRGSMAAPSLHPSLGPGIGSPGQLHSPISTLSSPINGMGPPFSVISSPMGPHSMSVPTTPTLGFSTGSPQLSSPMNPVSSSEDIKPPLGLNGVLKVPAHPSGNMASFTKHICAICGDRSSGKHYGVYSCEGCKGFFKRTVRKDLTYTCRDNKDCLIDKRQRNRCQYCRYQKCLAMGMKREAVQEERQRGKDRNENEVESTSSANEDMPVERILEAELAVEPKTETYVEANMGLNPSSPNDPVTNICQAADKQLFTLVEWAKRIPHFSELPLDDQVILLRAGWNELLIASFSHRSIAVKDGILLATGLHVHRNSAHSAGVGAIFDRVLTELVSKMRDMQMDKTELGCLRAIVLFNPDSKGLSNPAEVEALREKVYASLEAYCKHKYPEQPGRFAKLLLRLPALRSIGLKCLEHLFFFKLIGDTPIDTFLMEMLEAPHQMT

[7] = species: Rattus norvegicus; assay: Effective dose for 25% reduction in glucose-lowering activity in Wistar fatty rats; format: functional
How it was run: (§3)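 Wistar fatty rats (10–15 weeks old), five per group, allocated by plasma glucose and triglyceride. Oral dosing by stomach tube once daily for 6 d at three doses, suspended in 0.5% methyl cellulose; CE-2 pellets and water ad libitum. Tail-vein plasma glucose measured; ED25 taken from the three-dose response by linear regression.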

[8] = Plasma lipid-lowering activity at a dosage of 0.01% in the diet in KKAy mice; format: functional, Mus musculus; how it was run: as §1
[9] = species: Rattus norvegicus; assay: Effective dose for 25% reduction in plasma glucose-lowering activity in Wistar fatty rats; format: functional; how it was run: as §3
[10] = species: Mus musculus; assay: Effective dose for 25% reduction in plasma lipid-lowering activity in KKAy mice; format: functional
How it was run: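 Male/female not stated; KKAy mice, 9–13 weeks old, fed powdered CE-2 chow 3 d, grouped (five per group) by blood glucose. Compounds given as dietary admixture at three levels (0.01, 0.005 or 0.001% in diet) for 4 d. Orbital-vein plasma triglyceride measured enzymatically as % reduction vs control; dose (mg/kg/d) from food intake and body weight; ED25 by linear regression.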

[11] = Rattus norvegicus, Plasma, read-out: ED25

SMILES | Activity [1] | Activity [2] | Activity [3] | Activity [4] | other results
Cc1oc(-c2ccccc2)nc1COc1ccc(CCCCCC2OC(=O)NC2=O)cc1 (centres undefined) | 59 | 45 |  |  | 
COc1cc(CCCC2SC(=O)NC2=O)ccc1OCc1nc(-c2ccccc2)oc1C (centres undefined) | 58 | 54 | 24 | 12 | ED25 [5]: 3.17 mg/kg/day
Cc1oc(-c2ccccc2)nc1CCOc1ccc(CCC2SC(=O)NC2=O)cc1 (centres undefined) | 32 | 14 |  |  | 
Cc1oc(-c2ccccc2)nc1COc1ccc(CCCCC2OC(=O)NC2=O)cc1 (centres undefined) | 51 | 43 |  |  | 
Cc1sc(-c2ccccc2)nc1COc1ccc(CCCC2OC(=O)NC2=O)cc1 (single isomer, unassigned; (-)) |  |  |  |  | EC50 [6]: > 1000 nM; ED25 [7]: 3 mg/kg/day
Cc1oc(-c2cccc3ccccc23)nc1COc1ccc(CCCC2OC(=O)NC2=O)cc1 (centres undefined) |  | 23 |  |  | 
Cc1oc(-c2ccccc2)nc1CCOc1ccc(CCC2OC(=O)NC2=O)cc1 (centres undefined) | 53 | 56 | 15 | 18 | ED25 [5]: 4.83 mg/kg/day
Cc1oc(-c2ccccc2)nc1COc1ccccc1CCCC1OC(=O)NC1=O (centres undefined) |  | 11 |  |  | Activity [8]: 33
O=C1NC(=O)C(CCCc2ccc(OCc3coc(-c4ccccc4)n3)cc2)O1 (centres undefined) |  | 44 |  |  | 
Cc1oc(-c2cc3ccccc3o2)nc1COc1ccc(CCCC2OC(=O)NC2=O)cc1 (centres undefined) | 71 | 47 | 12 | 27 | 
Cc1sc(-c2ccccc2)nc1COc1ccc(CCCC2OC(=O)NC2=O)cc1 (centres undefined) | 58 | 43 | 17 | 15 | ED25 [9, 11]: 0.5 mg/kg/day; EC50 [6]: 813 nM
Cc1oc(-c2cc3ccccc3s2)nc1COc1ccc(CCCC2OC(=O)NC2=O)cc1 (centres undefined) | 62 | 48 | 24 | 25 | 
Cc1oc(-c2ccccc2)nc1CCOc1ccc(CCCCCC2OC(=O)NC2=O)cc1 (centres undefined) | 17 | 23 |  |  | 
Cc1oc(-c2ccccc2)nc1COc1ccc(CCCC2OC(=O)NC2=O)cc1 (centres undefined) | 83 | 61 | 55 | 53 | ED25 [5]: 0.402 mg/kg/day; ED25 [9, 11]: 0.078 mg/kg/day; EC50 [6]: 119 nM
Cc1oc(-c2ccccc2)nc1CCCOc1ccc(CC2OC(=O)NC2=O)cc1 (centres undefined) | 25 | 30 |  |  | 
Cc1oc(-c2ccccc2)nc1COc1ccc(CCCCC2SC(=O)NC2=O)cc1 (centres undefined) | 21 | 22 |  |  | 
COc1cc(CCCC2OC(=O)NC2=O)ccc1OCc1nc(-c2ccco2)oc1C (stereo in doubt; 64) | 74 | 58 | < 10 | 39 | ED25 [9]: 0.069 mg/kg/day; EC50 [6]: 24.1 nM
CC1(COc2ccc(CC3SC(=O)NC3=O)cc2)CCCCC1 (centres undefined) [CIGLITAZONE] |  |  |  |  | ED25 [10]: 25 mg/kg/day

SMILES | Activity [1] | Activity [2] | Activity [3] | Activity [4] | other results
Cc1oc(-c2ccccc2)nc1CCC(O)c1ccc(CCCC2OC(=O)NC2=O)cc1 (centres undefined) | 22 | 23 |  |  | 
Cc1oc(-c2ccccc2)nc1CCCc1ccc(CCCC2OC(=O)NC2=O)cc1 (centres undefined) | 19 | 22 |  |  | 
COc1cc(CCCC2OC(=O)NC2=O)ccc1OCc1nc(-c2ccco2)oc1C (stereo in doubt; (+)-64) |  |  | 32 | 45 | ED25 [9]: 0.05 mg/kg/day; EC50 [6]: 8.87 nM
Cc1oc(-c2ccco2)nc1COc1ccc(CCCC2OC(=O)NC2=O)cc1 (centres undefined) | 58 | 61 |  | 38 | 
Cc1oc(-c2ccccc2)nc1COc1ccc(CCC2OC(=O)NC2=O)cc1 (centres undefined) | 60 | 63 | 13 | 28 | ED25 [5]: 1.31 mg/kg/day
Cc1oc(-c2ccccc2)nc1CCOc1ccc(CCCCC2OC(=O)NC2=O)cc1 (centres undefined) | 27 | 27 |  |  | 
COc1cc(CCCC2OC(=O)NC2=O)ccc1OCc1nc(-c2ccco2)oc1C (single isomer, unassigned; (-)) |  | <10 | < 10 |  | ED25 [9]: 0.362 mg/kg/day; EC50 [6]: 35.4 nM
Cc1oc(-c2ccccc2)nc1COc1ccc(CCCC2SC(=O)NC2=O)cc1 (centres undefined) | 37 | 48 | <10 | <10 | 
Cc1oc(-c2ccc3ccccc3c2)nc1COc1ccc(CCCC2OC(=O)NC2=O)cc1 (centres undefined) | 72 | 55 | 40 | 45 | ED25 [9, 11]: 0.178 mg/kg/day; EC50 [6]: 29.3 nM
Cc1oc(-c2ccccc2)nc1CCOc1ccc(/C=C/C=C2\SC(=O)NC2=O)cc1 | 13 | 13 |  |  | 
Cc1oc(-c2ccccc2)nc1CCC(=O)c1ccc(CCCC2OC(=O)NC2=O)cc1 (centres undefined) | 17 | 32 |  |  | 
COc1cc(CCCC2OC(=O)NC2=O)ccc1OCc1nc(-c2ccccc2)oc1C (centres undefined) | 75 | 61 |  | 48 | 
Cc1oc(-c2ccccc2)nc1CCOc1ccc(CCCC2OC(=O)NC2=O)cc1 (centres undefined) | 41 | 49 | 26 | 11 | ED25 [5]: 2.91 mg/kg/day
Cc1oc(-c2ccccc2)nc1COc1ccc(CCCC2OC(=O)NC2=O)cn1 (centres undefined) | 82 | 54 | 69 | 53 | ED25 [9, 11]: 0.048 mg/kg/day; EC50 [6]: 16.5 nM
Cc1oc(-c2ccccc2)nc1COc1ccc(CCCCCC2SC(=O)NC2=O)cc1 (centres undefined) | <10 | 19 |  |  | 
Cc1oc(-c2ccccc2)nc1COc1ccc(/C=C/C=C2/OC(=O)NC2=O)cc1 | 29 | 23 |  |  | 
Cc1oc(-c2ccccc2)nc1COc1cccc(CCCC2OC(=O)NC2=O)c1 (centres undefined) |  | 32 |  |  | Activity [8]: 47
Cc1oc(-c2ccccc2)nc1COc1ccc(CCC2SC(=O)NC2=O)cc1 (centres undefined) | 15 | 24 |  |  | 
